Data reported in ChEMBL document CHEMBL1137919, “Dipeptidyl aspartyl fluoromethylketones as potent caspase inhibitors: SAR of the N-protecting group” (Bioorg Med Chem Lett, 2004).

Tests used:
HeLa = test: Protecting effect against apoptosis induced by TNF-alpha in HeLa cells was determined; assay type: functional, Homo sapiens
Procedure, shortened: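 HeLa cells exposed to TNF-a to induce apoptosis, with test inhibitor present. Viability read out as calcein AM uptake. The value reported is the inhibitor concentration giving 50% cell protection.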

Caspase-9 = biological target: T1, Caspase-9 (Homo sapiens, UniProt P55211); test: Inhibition concentration required against caspase-9
T1 sequence (P55211 whole entry): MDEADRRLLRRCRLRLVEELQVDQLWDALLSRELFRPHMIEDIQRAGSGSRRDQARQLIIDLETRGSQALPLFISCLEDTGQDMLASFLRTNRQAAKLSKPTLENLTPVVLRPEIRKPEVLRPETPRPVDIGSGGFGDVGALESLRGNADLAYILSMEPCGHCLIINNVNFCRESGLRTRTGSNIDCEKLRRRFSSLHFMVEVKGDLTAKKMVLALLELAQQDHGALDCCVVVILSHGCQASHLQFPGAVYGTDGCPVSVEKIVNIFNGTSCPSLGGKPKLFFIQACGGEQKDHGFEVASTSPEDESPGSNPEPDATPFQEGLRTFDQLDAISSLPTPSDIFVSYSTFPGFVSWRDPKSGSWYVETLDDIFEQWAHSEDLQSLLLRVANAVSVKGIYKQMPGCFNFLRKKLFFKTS

[1] = Inhibition concentration required against factor Xa
[2] = biological target: T2, Calpain-1 catalytic subunit (Homo sapiens, UniProt P07384); test: Inhibition concentration required against calpain-1
T2 sequence (P07384 whole entry): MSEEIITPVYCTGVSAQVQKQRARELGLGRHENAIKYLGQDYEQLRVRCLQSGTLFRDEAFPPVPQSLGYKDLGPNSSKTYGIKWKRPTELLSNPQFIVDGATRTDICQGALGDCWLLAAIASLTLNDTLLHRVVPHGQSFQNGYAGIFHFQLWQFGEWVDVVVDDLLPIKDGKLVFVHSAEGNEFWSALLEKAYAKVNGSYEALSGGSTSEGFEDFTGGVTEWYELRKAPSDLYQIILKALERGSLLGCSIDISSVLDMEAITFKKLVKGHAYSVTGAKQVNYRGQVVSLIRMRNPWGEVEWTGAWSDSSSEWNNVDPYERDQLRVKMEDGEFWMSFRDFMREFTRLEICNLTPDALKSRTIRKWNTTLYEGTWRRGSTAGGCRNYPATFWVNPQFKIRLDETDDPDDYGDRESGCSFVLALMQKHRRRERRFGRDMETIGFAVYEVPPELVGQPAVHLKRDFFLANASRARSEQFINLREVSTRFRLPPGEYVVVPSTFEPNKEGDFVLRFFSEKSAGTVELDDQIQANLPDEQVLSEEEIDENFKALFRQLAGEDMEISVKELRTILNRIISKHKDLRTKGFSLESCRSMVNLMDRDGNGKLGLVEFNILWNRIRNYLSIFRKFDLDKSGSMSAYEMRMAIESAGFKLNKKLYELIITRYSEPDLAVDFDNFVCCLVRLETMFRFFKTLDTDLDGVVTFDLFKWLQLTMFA

[3] = Inhibition concentration required against caspase-1
Caspase-7 = biological target: T3, Caspase-7 (Homo sapiens, UniProt P55210); test: Inhibition concentration required against caspase-7
T3 sequence (P55210 whole entry): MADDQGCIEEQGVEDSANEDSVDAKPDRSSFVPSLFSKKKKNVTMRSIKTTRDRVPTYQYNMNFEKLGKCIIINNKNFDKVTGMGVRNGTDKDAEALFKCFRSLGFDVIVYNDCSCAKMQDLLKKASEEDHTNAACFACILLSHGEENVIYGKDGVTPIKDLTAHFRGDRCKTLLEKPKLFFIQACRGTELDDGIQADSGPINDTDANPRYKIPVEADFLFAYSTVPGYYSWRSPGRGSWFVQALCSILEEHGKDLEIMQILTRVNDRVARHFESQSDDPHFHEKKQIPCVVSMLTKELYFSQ

Caspase-8 = Caspase-8 (Homo sapiens, UniProt Q14790); test: Inhibition concentration required against caspase-8
Sequence of Caspase-8 (Q14790 217-374 limits assumed): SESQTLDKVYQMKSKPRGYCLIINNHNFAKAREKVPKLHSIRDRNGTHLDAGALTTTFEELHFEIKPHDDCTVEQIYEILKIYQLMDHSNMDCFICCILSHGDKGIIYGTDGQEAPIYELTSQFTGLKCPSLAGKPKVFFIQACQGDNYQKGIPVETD
Sequence of Caspase-8 (Q14790 385-479 limits assumed): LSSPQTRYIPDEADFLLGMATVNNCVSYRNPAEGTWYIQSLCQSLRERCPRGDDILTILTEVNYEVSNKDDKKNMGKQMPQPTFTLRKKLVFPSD

[4] = Inhibition concentration required against cathepsin B; parameters: species or system Homo sapiens
Caspase-3 = biological target: T4, Caspase-3 (Homo sapiens, UniProt P42574); test: Inhibitory activity against human recombinant caspase-3
T4 sequence (P42574 whole entry): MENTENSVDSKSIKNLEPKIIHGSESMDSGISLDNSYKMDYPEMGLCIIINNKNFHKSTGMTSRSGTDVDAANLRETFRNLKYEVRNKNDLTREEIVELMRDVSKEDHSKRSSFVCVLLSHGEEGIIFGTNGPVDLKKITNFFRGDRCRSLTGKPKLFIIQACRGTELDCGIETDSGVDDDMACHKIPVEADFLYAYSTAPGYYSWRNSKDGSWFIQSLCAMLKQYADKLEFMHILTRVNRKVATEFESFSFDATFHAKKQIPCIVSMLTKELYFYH

[5] = Percent survival of the mice after 3h treatment was determined after induction of apoptosis by anti-Fas antibody; Dose is 0.25 mg/kg; assay type: functional; conditions: Mus musculus
Procedure, shortened: (§1)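 Mouse anti-Fas lethality model: mice given 8 µg anti-Fas monoclonal antibody (clone JO-2) IV, then 5 min later an IV dose of inhibitor (0.25–10 mg/kg) or vehicle. The aqueous vehicle contained 50 mM Tris–HCl. Six mice per group. Survivors were counted at 1, 3, 6 and 24 h and at 5 days, expressed as % of the animals in the group.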

[6] = Percent survival of the mice after 5 days treatment was determined after induction of apoptosis by anti-Fas antibody; Dose is 0 mg/kg; assay type: functional, Mus musculus; procedure, shortened: as §1
[7] = Percent survival of the mice after 5 days treatment was determined after induction of apoptosis by anti-Fas antibody; Dose is 1 mg/kg; assay type: functional; conditions: Mus musculus, 120 h; procedure, shortened: as §1
[8] = Percent survival of the mice after 6 hr treatment was determined after induction of apoptosis by anti-Fas antibody; Dose is 0.25 mg/kg; assay type: functional; conditions: Mus musculus; procedure, shortened: as §1
[9] = Percent survival of the mice after 24 hr treatment was determined after induction of apoptosis by anti-Fas antibody; Dose is 0.25 mg/kg; assay type: functional; conditions: Mus musculus; procedure, shortened: as §1
[10] = Percent survival of the mice after 5 days treatment was determined after induction of apoptosis by anti-Fas antibody; Dose is 10 mg/kg; assay type: functional; conditions: Mus musculus, 120 h; procedure, shortened: as §1
[11] = Percent survival of the mice after 5 days treatment was determined after induction of apoptosis by anti-Fas antibody; Dose is 0.5 mg/kg; assay type: functional; conditions: Mus musculus, 120 h; procedure, shortened: as §1
[12] = Percent survival of the mice after 5 days treatment was determined after induction of apoptosis by anti-Fas antibody; Dose is 0.25 mg/kg; assay type: functional; conditions: Mus musculus, 120 h; procedure, shortened: as §1
[13] = Percent survival of the mice after 1 hr treatment was determined after induction of apoptosis by anti-Fas antibody; Dose is 0 mg/kg; assay type: functional, Mus musculus; procedure, shortened: as §1
[14] = Percent survival of the mice after 1 hr treatment was determined after induction of apoptosis by anti-Fas antibody; Dose is 1 mg/kg; assay type: functional; conditions: Mus musculus; procedure, shortened: as §1
[15] = Percent survival of the mice after 3h treatment was determined after induction of apoptosis by anti-Fas antibody; Dose is 0 mg/kg; assay type: functional, Mus musculus; procedure, shortened: as §1
[16] = Percent survival of the mice after 3h treatment was determined after induction of apoptosis by anti-Fas antibody; Dose is 1 mg/kg; assay type: functional; conditions: Mus musculus; procedure, shortened: as §1
[17] = Percent survival of the mice after 6 hr treatment was determined after induction of apoptosis by anti-Fas antibody; Dose is 0 mg/kg; assay type: functional, Mus musculus; procedure, shortened: as §1
[18] = Percent survival of the mice after 6 hr treatment was determined after induction of apoptosis by anti-Fas antibody; Dose is 1 mg/kg; assay type: functional; conditions: Mus musculus; procedure, shortened: as §1
[19] = Percent survival of the mice after 1 hr treatment was determined after induction of apoptosis by anti-Fas antibody; Dose is 10 mg/kg; assay type: functional; conditions: Mus musculus; procedure, shortened: as §1
[20] = Percent survival of the mice after 24 hr treatment was determined after induction of apoptosis by anti-Fas antibody; Dose is 0 mg/kg; assay type: functional, Mus musculus; procedure, shortened: as §1
[21] = Percent survival of the mice after 24 hr treatment was determined after induction of apoptosis by anti-Fas antibody; Dose is 1 mg/kg; assay type: functional; conditions: Mus musculus; procedure, shortened: as §1
[22] = Percent survival of the mice after 3h treatment was determined after induction of apoptosis by anti-Fas antibody; Dose is 10 mg/kg; assay type: functional; conditions: Mus musculus; procedure, shortened: as §1
[23] = Percent survival of the mice after 6 hr treatment was determined after induction of apoptosis by anti-Fas antibody; Dose is 10 mg/kg; assay type: functional; conditions: Mus musculus; procedure, shortened: as §1
[24] = Percent survival of the mice after 1 hr treatment was determined after induction of apoptosis by anti-Fas antibody; Dose is 0.5 mg/kg; assay type: functional; conditions: Mus musculus; procedure, shortened: as §1
[25] = Percent survival of the mice after 24 hr treatment was determined after induction of apoptosis by anti-Fas antibody; Dose is 10 mg/kg; assay type: functional; conditions: Mus musculus; procedure, shortened: as §1
[26] = Percent survival of the mice after 3h treatment was determined after induction of apoptosis by anti-Fas antibody; Dose is 0.5 mg/kg; assay type: functional; conditions: Mus musculus; procedure, shortened: as §1
[27] = Percent survival of the mice after 6 hr treatment was determined after induction of apoptosis by anti-Fas antibody; Dose is 0.5 mg/kg; assay type: functional; conditions: Mus musculus; procedure, shortened: as §1
[28] = Percent survival of the mice after 1 hr treatment was determined after induction of apoptosis by anti-Fas antibody; Dose is 0.25 mg/kg; assay type: functional; conditions: Mus musculus; procedure, shortened: as §1
[29] = Percent survival of the mice after 24 hr treatment was determined after induction of apoptosis by anti-Fas antibody; Dose is 0.5 mg/kg; assay type: functional; conditions: Mus musculus; procedure, shortened: as §1

CC(C)[C@H](NC(=O)OCc1ccc(Cl)cc1Cl)C(=O)NC(CC(=O)O)C(=O)CF (stereo not given in full)
Protection (HeLa): 100 nM
IC50 (Caspase-9): 9 nM
IC50 [1]: > 100 µM
IC50 [2]: ~5 µM
IC50 [3]: 26 nM
IC50 (Caspase-7): 10 nM
IC50 (Caspase-8): 6 nM
IC50 [4]: ~10 µM
IC50 (Caspase-3): 25 nM
survival at 0.25 mg/kg [5]: 100%
Survival [6]: 0%
survival at 1 mg/kg [7]: 100%
survival at 0.25 mg/kg [8]: 83%
survival at 0.25 mg/kg [9]: 33%
survival at 10 mg/kg [10]: 100%
survival at 0.5 mg/kg [11]: 50%
survival at 0.25 mg/kg [12]: 16%
Survival [13]: 0%
survival at 1 mg/kg [14]: 100%
Survival [15]: 0%
survival at 1 mg/kg [16]: 100%
Survival [17]: 0%
survival at 1 mg/kg [18]: 100%
survival at 10 mg/kg [19]: 100%
Survival [20]: 0%
survival at 1 mg/kg [21]: 100%
survival at 10 mg/kg [22]: 100%
survival at 10 mg/kg [23]: 100%
survival at 0.5 mg/kg [24]: 100%
survival at 10 mg/kg [25]: 100%
survival at 0.5 mg/kg [26]: 100%
survival at 0.5 mg/kg [27]: 83%
survival at 0.25 mg/kg [28]: 100%
survival at 0.5 mg/kg [29]: 50%

CC(C)[C@H](NC(=O)OCc1cc(Cl)ccc1Cl)C(=O)NC(CC(=O)O)C(=O)CF (stereo not given in full)
Protection (HeLa): 100 nM

CC(C)[C@H](NC(=O)OCc1ccc(Cl)c(Cl)c1)C(=O)NC(CC(=O)O)C(=O)CF (stereo not given in full)
Protection (HeLa): 150 nM

COC(=O)N[C@H](C(=O)NC(CC(=O)O)C(=O)CF)C(C)C (stereo not given in full)
Protection (HeLa): 500 nM

CC(C)[C@H](NC(=O)OCc1ccccc1)C(=O)NC(CC(=O)O)C(=O)CF (stereo not given in full)
Protection (HeLa): 250 nM

CC(C)[C@H](NC(=O)OCC1CCCC1)C(=O)NC(CC(=O)O)C(=O)CF (stereo not given in full)
Protection (HeLa): 300 nM

CC(C)[C@H](NC(=O)OCc1ccc(F)cc1)C(=O)NC(CC(=O)O)C(=O)CF (stereo not given in full)
Protection (HeLa): 150 nM
